Data on 1 molecule can be found in ChEMBL document CHEMBL3992522, “Antileishmanial Activity of Pyrazolopyridine Derivatives and Their Potential as an Adjunct Therapy with Miltefosine” (J Med Chem, 2017).

The structures appear in SMILES notation. Active and inactive are the calls of the source. No cut-off for these calls is given here.

Data set [1] can be described thus: Cmax in Swiss mouse at 50 mg/kg, po by LC-MS/MS analysis. The data set is classed as ADME, organism-based. Further details: dose 50 mg/kg, route oral. To be noted: in vivo.
The subject of data set [2] is Mus musculus. Description: Increase in iNOS mRNA expression level in Balb/c mouse splenocytes infected with Leishmania donovani amastigote forms at 25 mg/kg, ip cotreated with 5 mg/kg, po miltefosine for 5 consecutive days measured on day 7 post last treatment by RT-PCR assay relative to control. It counts as functional. An outline of the steps:
(§1)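 Infected BALB/c mice dosed for 5 consecutive days (test compound i.p. in 8% DMSO, miltefosine oral), n = 5 per group; splenocytes taken day 4 and day 7 post-treatment. Total RNA extracted and iNOS mRNA quantified by real-time PCR, normalized to mouse β-actin, expressed as fold change over uninfected controls.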

Data set [3] concerns Leishmania donovani. The data set can be described thus: Induction of mitochondrial membrane potential loss in Leishmania donovani MHOM/IN/80/DD8 promastigote forms at 50 uM after 48 hrs by JC-1 staining based flow cytometry (reference value: 5.02%). It counts as functional. On the technique in general: In flow cytometry, cells or beads pass a laser one at a time.
Data set [4] in a line: AUC (0 to infinity) in Swiss mouse at 50 mg/kg, po by LC-MS/MS analysis. Further details: dose 50 mg/kg, route oral, time infinity. The data set is classed as ADME, organism-based. To be noted: in vivo.
The subject of data set [5] is Leishmania donovani. The data set can be described thus: Induction of mitochondrial membrane potential loss in Leishmania donovani MHOM/IN/80/DD8 promastigote forms at 50 uM after 24 hrs by JC-1 staining based flow cytometry (reference value: 5.02%). The data set is classed as functional.
In data set [6] the test system is Mus musculus. Description: Increase in iNOS-mediated NO generation in Balb/c mouse splenocytes infected with Leishmania donovani amastigote forms at 25 mg/kg, ip cotreated with 5 mg/kg, po miltefosine for 5 consecutive days measured on day 4 post last treatment followed by soluble Leishmania donovani promastigote antigen-stimulation for 72 hrs by Griess assay relative to control. It counts as functional. Summed up: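 Splenocytes from treated infected BALB/c mice (5-day regimen, i.p. test compound, oral miltefosine; n = 5) isolated day 4 and day 7 post-treatment. Cultured in phenol red-free RPMI 1640 with 5 μg/mL SLA for 72 h at 37 °C, 5% CO2. Supernatant nitrite measured by Griess assay at 540 nm against a sodium nitrite standard curve.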

Data set [7] has as its system Leishmania donovani. The data set can be described thus: Antileishmanial activity against Leishmania donovani MHOM/IN/80/DD8 amastigote forms harboring luciferase gene infected in mouse J774 cells at 4.05 uM up to 72 hrs by Giemsa staining based assay relative to control. The data set is classed as functional. To be noted: MHOM/IN/80/DD8, J774, 72 h. An outline of the steps:
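J774 macrophages in chamber slides infected with Dd8 promastigotes (1:10 cell:parasite in methods; 1:8 in legend) for 24 h, then treated 48 and 72 h. Cells methanol-fixed, stained with 20% Giemsa. Amastigotes per 100 macrophages counted against untreated infected controls.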

The subject of data set [8] is Mus musculus. Description: Increase in iNOS mRNA expression level in Balb/c mouse splenocytes infected with Leishmania donovani amastigote forms at 25 mg/kg, ip for 5 consecutive days measured on day 4 post last treatment by RT-PCR assay relative to control. The data set is classed as functional. An outline of the steps:
as §1

In data set [9] the test system is Leishmania donovani. Description: Antileishmanial activity against Leishmania donovani amastigote forms infected in Balb/c mouse assessed as inhibition of parasitic burden in spleen at 200 mg/kg, ip administered for 5 consecutive days measured on day 7 post last treatment by Giemsa staining based assay relative to control. To be noted: Leishmania donovani, ip, 168 h. The data set is classed as functional.

Data set [10] has as its system Leishmania donovani. Description: Antileishmanial activity against Leishmania donovani amastigote forms infected in Balb/c mouse assessed as inhibition of parasitic burden in liver at 100 mg/kg, ip administered for 5 consecutive days measured on day 7 post last treatment by Giemsa staining based assay relative to control. The data set is classed as functional. The settings on record: 168 h.

Data set [11] relates to Leishmania donovani. Description: Induction of mitochondrial membrane potential loss in Leishmania donovani MHOM/IN/80/DD8 promastigote forms at 50 uM after 12 hrs by JC-1 staining based flow cytometry (reference value: 5.02%). It counts as functional.
In data set [12] the test system is Leishmania donovani. Description: Induction of apoptosis in Leishmania donovani MHOM/IN/80/DD8 promastigote forms assessed as cell rounding at IC50 after 48 hrs by propidium iodide staining based fluorescent microscopic method. The data set is classed as functional.
The subject of data set [13] is Leishmania donovani. The data set can be described thus: Induction of apoptosis in Leishmania donovani MHOM/IN/80/DD8 promastigote forms assessed as early apoptotic cells at IC50 after 48 hrs by Annexin V-FITC/propidium iodide staining based flow cytometry (reference value: 7.41%). It counts as functional.
Data set [14] deals with Mus musculus. The data set can be described thus: Increase in IL-12 level in Balb/c mouse splenocytes infected with Leishmania donovani amastigote forms at 25 mg/kg, ip co-treated with 5 mg/kg, po miltefosine administered for 5 consecutive days measured on day 7 post last treatment by sandwich ELISA relative to control. The data set is classed as functional. Summed up:
(§2)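 Splenocytes (2×10^6) from treated infected BALB/c mice taken on day 4 or 7 post-treatment. Cultured in phenol-red-free RPMI 1640 with 5 μg/mL soluble L. donovani antigen for 72 h at 37 °C, 5% CO2. Supernatant cytokines measured by sandwich ELISA against a standard curve. Mean ± SD, n = 5 mice per group, three independent experiments.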
A general note: ELISA stands for enzyme-linked immunosorbent assay.

The subject of data set [15] is Mus musculus. The data set can be described thus: Increase in TNFalpha level in Balb/c mouse splenocytes infected with Leishmania donovani amastigote forms at 25 mg/kg, ip co-treated with 5 mg/kg, po miltefosine administered for 5 consecutive days measured on day 4 post last treatment by sandwich ELISA relative to control. It counts as functional. Summed up: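 BALB/c mice infected with L. donovani (15 days); treatment for 5 consecutive days, test compound i.p. in 8% DMSO/water, miltefosine oral in TDW; sacrificed day 4 and day 7 post-treatment, n = 5 per group. Splenocytes (2×10^6) cultured 72 h in phenol red-free RPMI 1640 with 5 μg/mL SLA; supernatant cytokines by sandwich ELISA.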

Data set [16] can be described thus: Cytotoxicity against mouse J774 cells assessed as reduction in cell viability after 72 hrs by MTT assay. The data set is classed as cell-based. Summed up: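 Vero and J774 cells seeded at 1×10^5 per well for 24 h, then exposed 72 h to seven two-fold dilutions from 500 to 7.81 μM. MTT solution (5 mg/mL stock) added for 2 h at 37 °C, formazan dissolved in DMSO and read at 540 nm. CC50 derived by the Huber and Koella method.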
For orientation: Tetrazolium assays rely on reduction of a dye to a coloured formazan, in cell work by metabolically active cells.

The subject of data set [17] is Mus musculus. The data set can be described thus: Increase in IFN-gamma level in Balb/c mouse splenocytes infected with Leishmania donovani amastigote forms at 25 mg/kg, ip co-treated with 5 mg/kg, po miltefosine administered for 5 consecutive days measured on day 7 post last treatment by sandwich ELISA relative to control. The data set is classed as functional. Summed up: as §2

Data set [18] concerns Leishmania donovani. The data set can be described thus: Antileishmanial activity against Leishmania donovani MHOM/IN/80/DD8 amastigote forms harboring luciferase gene infected in mouse J774 cells at 6.25 to 12.5 uM up to 4 days by Steady-Glo reagent based luminescence assay. The data set is classed as functional, cell-based. An outline of the steps: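 Infected J774 macrophages held at 37 °C with two-fold dilutions from 200 to 6.25 µM. Intracellular amastigote growth followed by luciferase activity in lysed macrophages, expressed as RLU, over time. Three independent experiments.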

Data set [19] has as its system Leishmania donovani. Description: Induction of apoptosis in Leishmania donovani MHOM/IN/80/DD8 promastigote forms assessed as late apoptotic cells at 50 uM after 48 hrs by Annexin V-FITC/propidium iodide staining based flow cytometry (reference value: 0.86%). It counts as functional.
In data set [20] the test system is Leishmania donovani. Description: Antileishmanial activity against Leishmania donovani amastigote forms infected in Balb/c mouse assessed as inhibition of parasitic burden in spleen at 25 mg/kg, ip administered for 5 consecutive days measured on day 7 post last treatment by Giemsa staining based assay relative to control. The settings on record: 168 h.

In the case of `COc1ccc(C2C3=C(CCC3=O)Nc3c2c(-c2c[nH]c4ccccc24)nn3-c2ccc(Cl)c(Cl)c2)cc1OC` (stereo not given), the Cmax in data set [1] was determined as 4.88 µM. Moreover, the “fold change (FC)” value is recorded as 8.5 in the data set with Mus musculus [2]; 5.6 in the data set on Mus musculus [6]; 4.9 with Mus musculus [8]; 11.3 with Mus musculus [14]; 7.4 with Mus musculus [15]; 8.5 in the data set on Mus musculus [17]. The Activity in the data set with Leishmania donovani [3] is given as 44.9%; in the data set with Leishmania donovani [5] it was 52.6%; in the data set on Leishmania donovani [11], 32.9%; with Leishmania donovani [13] it was 17.2%; with Leishmania donovani [19], 54.2%. In addition, the AUC(0-inf) in data set [4] was found to be 31.7 µM·h. For the same molecule, in the data set on Leishmania donovani [7], the inhibition at 4.05 µM was greater than 93%. Besides, the inhibition in vivo at 200 mg/kg with Leishmania donovani [9] was found to be 90%. The inhibition in vivo at 100 mg/kg in the data set on Leishmania donovani [10] amounted to 92.7%. Also, the outcome in the data set with Leishmania donovani [12] and in the data set with Leishmania donovani [18] was Active. Also, the cytotoxic concentration (CC50) at 72 h in data set [16] worked out at 409 µM. Moreover, the inhibition in vivo at 25 mg/kg in the data set on Leishmania donovani [20] is greater than 59%.

As a reminder, the Cmax is the highest concentration seen after dosing. One may read the AUC(0-inf) as the area under the concentration-time curve extrapolated to infinity. The low end stands for low exposure, the high end for high exposure. The inhibition is the drop in the measured response relative to a control, in per cent. High values mean strong suppression, low ones little suppression. As a reminder, the inhibition in vivo is how much of the control response was suppressed. By CC50 is commonly meant the concentration that lowers cell viability or growth by half.
